Results as given in ChEMBL document CHEMBL1124666, “Novel linked antiviral and antitumor agents related to netropsin and distamycin: synthesis and biological evaluation” (1989).

Key:
[1] = test system: Vaccinia virus; assay: Minimum cytotoxic concentration against primary rabbit kidney cell cultures; assay type: functional; settings: Orthopoxvirus vaccinia
Summary of the method: (§1)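 Host cell cultures (primary rabbit kidney, HeLa, Vero, or E6SM embryonic skin-muscle cells, as named) exposed to compound. Minimum cytotoxic concentration taken as the concentration required to cause a microscopically detectable alteration of normal cell morphology.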

[2] = test system: Vaccinia virus; assay: Minimum inhibitory concentration against vaccinia virus embryonic skin muscle cell cultures; assay type: functional; settings: Orthopoxvirus vaccinia
[3] = test system: Human alphaherpesvirus 2; assay: Minimum inhibitory concentration against Herpes simplex virus 2(G); assay type: functional
[4] = test system: Vaccinia virus; assay: Minimum inhibitory concentration against vaccinia virus in primary rabbit kidney cell cultures of experiment 1; assay type: functional; settings: Orthopoxvirus vaccinia
[5] = test system: Vaccinia virus; assay: Minimum cytotoxic concentration against HeLa cell cultures; assay type: functional; settings: Orthopoxvirus vaccinia; summary of the method: as §1
[6] = test system: Raji; assay: Inhibitory effect on the proliferation of human B lymphoblast (Raji ) cells; assay type: functional; settings: read-out: ID50 (the source's name)
[7] = test system: P388; assay: Concentration which leads to inhibitory effect on the proliferation of murine leukemia (P388) cells; assay type: functional; settings: Mus musculus, read-out: ID50 (the source's name)
Summary of the method: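 Murine P388 leukaemia cells grown in Fischer's medium with 10% fetal calf serum. Compounds dissolved in water, or sonicated and given as a suspension if poorly soluble. Cells seeded at 1 × 10^5 per well and grown 72 h at 37 °C in humidified 5% CO2 with drug. Viability read by MTT formazan optical density at 570 nm (reference 630 nm).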

[8] = Inhibition of Moloney Murine Leukemia Associated Reverse Transcriptase; assay type: functional, Mus musculus
[9] = test system: Vaccinia virus; assay: (§2) Minimum inhibitory concentration against vaccinia virus in primary rabbit kidney cell cultures of experiment 2; assay type: functional, Orthopoxvirus vaccinia
[10] = Inhibitory effect on the proliferation of human T-lymphoblast (Molt/4F ) cells; assay type: functional; settings: read-out: ID50 (the source's name)
[11] = test system: Vaccinia virus; assay: Minimum inhibitory concentration against vaccinia virus in Vero cell cultures of experiment 1; assay type: functional; settings: Orthopoxvirus vaccinia
[12] = test system: Vaccinia virus; assay: Minimum cytotoxic concentration against Vero cell cultures; assay type: functional; settings: Orthopoxvirus vaccinia; summary of the method: as §1
[13] = test system: Human alphaherpesvirus 1; assay: Minimum inhibitory concentration against Herpes simplex virus 1(KOS); assay type: functional
[14] = test system: FM3A; assay: Inhibitory effect on the proliferation of murine mammary carcinoma (FM3A ) cells; assay type: functional; settings: Mus musculus, read-out: ID50 (the source's name)
[15] = test system: Vaccinia virus; assay: Minimum inhibitory concentration against vaccinia virus in Vero cell cultures of experiment 2; assay type: functional; settings: Orthopoxvirus vaccinia
[16] = test system: L1210; assay: Inhibitory effect on the proliferation of murine leukemia (L1210 ) cells; assay type: functional; settings: Mus musculus, read-out: ID50 (the source's name)
[17] = test system: Vesicular stomatitis virus; assay: Minimum inhibitory concentration against Vesicular stomatitis virus; assay type: functional
[18] = test system: PRK; assay: Compound was evaluated for the minimum cytotoxic concentration in primary rabbit kidney (PRK) cell cultures; assay type: functional; settings: Oryctolagus cuniculus; summary of the method: as §1
[19] = test system: Vaccinia virus; assay: Minimum cytotoxic concentration against embryonic skin muscle cell cultures; assay type: functional; settings: Orthopoxvirus vaccinia; summary of the method: as §1
[20] = test system: Vaccinia virus; assay: Minimum inhibitory concentration against Vaccinia virus; assay type: functional; settings: Orthopoxvirus vaccinia
[21] = test system: P388; assay: Inhibitory effect on the proliferation of murine leukemia (P388) cells; assay type: functional; settings: Mus musculus, read-out: ID50 (the source's name)
[22] = Minimum cytotoxic concentration in primary rabbit kidney (PRK) cell cultures; assay type: functional, Oryctolagus cuniculus
[23] = test system: Raji; assay: Inhibitory effect on the proliferation of human B lymphoblast (Raji) cells; assay type: functional; settings: read-out: ID50 (the source's name)
[24] = test system: Vaccinia virus; assay: Minimum cytotoxic concentration against vaccinia virus embryonic skin muscle cell cultures; assay type: functional; settings: Orthopoxvirus vaccinia
[25] = Inhibitory effect on the proliferation of human T-lymphoblast (Molt/4F) cells; assay type: functional; settings: read-out: ID50 (the source's name)
[26] = test system: L1210; assay: Inhibitory effect on the proliferation of murine leukemia (L1210) cells; assay type: functional; settings: Mus musculus, read-out: ID50 (the source's name)
[27] = test system: Vaccinia virus; assay: Minimum cytotoxic concentration against vaccinia virus in HeLa cell cultures; assay type: functional; settings: Orthopoxvirus vaccinia
[28] = test system: Vaccinia virus; assay: Minimum cytotoxic concentration against vaccinia virus in Vero cell cultures; assay type: functional; settings: Orthopoxvirus vaccinia
[29] = test system: Vaccinia virus; assay: Minimum cytotoxic concentration against vaccinia virus in primary rabbit kidney cell cultures; assay type: functional; settings: Orthopoxvirus vaccinia
[30] = test system: Vaccinia virus; assay: as §2; assay type: functional; settings: Orthopoxvirus vaccinia
[31] = test system: FM3A; assay: Inhibitory effect on the proliferation of murine mammary carcinoma (FM3A) cells; assay type: functional; settings: Mus musculus, read-out: ID50 (the source's name)
[32] = test system: Calf thymus DNA; assay: Relative binding constant to calf thymus DNA; assay type: nucleic-acid assay; settings: Bos taurus
Summary of the method: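 Ethidium displacement: Tris-EDTA buffer pH 8 with 1.3 μM ethidium bromide and calf thymus DNA (1.35 μM final); drug aliquots added, fluorescence read after a few minutes' equilibration (excitation 525 nm, emission 600 nm). Drug level giving 50% fluorescence decrease converted to relative binding constant taking ethidium binding constant as 10^7 M-1.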

[33] = test system: Vaccinia virus; assay: Minimum cytotoxic concentration against vaccinia virus against embryonic skin muscle cell cultures; assay type: functional; settings: Orthopoxvirus vaccinia
[34] = test system: Vaccinia virus; assay: Minimum inhibitory concentration against vaccinia virus in HeLa cell cultures; assay type: functional; settings: Orthopoxvirus vaccinia
[35] = Orthopoxvirus vaccinia, read-out: MIC

SMILES | MIC [2] [µg/mL] | MIC [3] [µg/mL] | MIC [4] [µg/mL] | ID50 [8] [µg/mL] | MIC [9, 35] [µg/mL] | MIC [11] [µg/mL] | MIC [13] [µg/mL] | MIC [15] [µg/mL] | MIC [17] [µg/mL] | MIC [20] [µg/mL] | IC50 [21] [µg/mL] | MCC [22] [µg/mL] | MCC [27] [µg/mL] | MCC [28] [µg/mL] | MCC [29] [µg/mL] | Binding constant [32] [M⁻¹] | other results
Cl.Cl.Cn1cc(NC(=O)CCC(=O)Nc2cc(C(=O)NCCC(=N)N)n(C)c2)cc1C(=O)NCCC(=N)N | 70 | > 40 | 300 | >400 | 400 | > 400 | > 100 | > 400 | > 100 | 20 |  |  |  |  |  |  | MCC [1]: > 400 µg/mL; MCC [5]: > 400 µg/mL; IC50 [6]: > 100 µg/mL; IC50 [7]: > 20 µg/mL; MIC [9]: >400 µg/mL; IC50 [10]: > 100 µg/mL; MCC [12]: > 400 µg/mL; IC50 [14]: > 100 µg/mL; IC50 [16]: > 100 µg/mL; MCC [18]: > 100 µg/mL; MCC [19]: > 400 µg/mL
Cl.Cl.Cn1cc(NC(=O)c2cc(NC(=O)Nc3cc(C(=O)Nc4cc(C(=O)NCCC(=N)N)n(C)c4)n(C)c3)cn2C)cc1C(=O)NCCC(=N)N | 2 | 20 | 7 |  | 20 | 20 | > 10 | 20 | > 40 | 7 | 8 | >40 | > 40 | > 40 | 40 | 5.6e+07 | IC50 [23]: > 100 µg/mL; MCC [24]: 100 µg/mL; IC50 [25]: > 100 µg/mL; IC50 [26]: > 100 µg/mL; MIC [30]: 7 µg/mL; IC50 [31]: > 100 µg/mL
Cl.Cl.Cn1cc(NC(=O)c2cc(NC(=O)CCCCCCCCCC(=O)Nc3cc(C(=O)Nc4cc(C(=O)NCCC(=N)N)n(C)c4)n(C)c3)cn2C)cc1C(=O)NCCC(=N)N | 0.2 | 20 | 2 | 10.3 |  | > 40 | > 10 |  | > 40 | 2 | 18 | >40 | 100 | 100 | > 40 | 1.9e+07 | MCC [33]: > 40 µg/mL; MIC [34]: 20 µg/mL
